Data reported in ChEMBL document CHEMBL4118164, “Discovery of (E)-1-amino-4-phenylbut-3-en-2-ol derivatives as novel neuraminidase inhibitors” (Bioorg Med Chem Lett, 2018).

molecular target: Neuraminidase (Influenza A virus, UniProt B4URF0); assay: Inhibition of Influenza A H1N1 virus neuraminidase activity preincubated for 2 mins followed by MUNANA substrate addition measured after 30 mins by […]
In short: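 Test compounds were dissolved in DMSO as stock solutions and diluted with assay buffer to four concentrations, spaced tenfold apart. Neuraminidase inhibition was measured with a commercial neuraminidase-inhibitor screening kit using a fluorescent read-out. IC50 values are means of three or more experiments.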

Neuraminidase, sequence (B4URF0 whole entry): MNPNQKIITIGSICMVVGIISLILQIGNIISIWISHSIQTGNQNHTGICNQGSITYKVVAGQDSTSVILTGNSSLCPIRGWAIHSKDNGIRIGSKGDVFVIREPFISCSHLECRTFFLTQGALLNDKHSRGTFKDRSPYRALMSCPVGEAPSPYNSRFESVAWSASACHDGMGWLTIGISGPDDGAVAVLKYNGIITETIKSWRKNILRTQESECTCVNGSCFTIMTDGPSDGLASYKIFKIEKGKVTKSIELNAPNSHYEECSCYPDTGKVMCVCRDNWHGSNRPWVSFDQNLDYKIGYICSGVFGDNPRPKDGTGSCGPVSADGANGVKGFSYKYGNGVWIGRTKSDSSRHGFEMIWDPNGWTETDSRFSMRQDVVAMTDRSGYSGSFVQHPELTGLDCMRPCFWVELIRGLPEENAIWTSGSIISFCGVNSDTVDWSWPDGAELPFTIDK

`CC(C)(C)OC(=O)/N=C(\NCC(O)/C=C/c1ccccc1)NC(=O)OC(C)(C)C` (stereo unspecified) and `CC(C)(C)OC(=O)NCC(O)/C=C/c1ccccc1` (stereo unspecified) are within 1.5-fold of each other in IC50: 103 µM for the first, 106 µM for the second.

Going from `NCC(O)/C=C/c1ccccc1` (stereo unspecified) [listing 1 of 2 here] to `NCC(O)c1ccccc1` (stereo unspecified), the IC50 rises from 207 µM to 870 µM (4.2-fold). The first is the more potent here.

First: COC(=O)c1ccc(C(=O)NCC(/C=C/c2ccccc2)OC(=O)c2ccc(C(=O)OC)cc2)cc1 (stereo unspecified)
Second: Cc1ccc(C(=O)NCC(/C=C/c2ccccc2)OC(=O)c2ccc(C)cc2)cc1 (stereo unspecified)
The IC50 of the first is 1.5-fold lower: 40.5 µM for the first, 61.5 µM for the second.

`O=S(=O)(NCC(O)/C=C/c1ccccc1)c1ccc(F)cc1` (stereo unspecified) and `Cc1ccc(S(=O)(=O)NCC(O)/C=C/c2ccccc2)cc1` (stereo unspecified) are within 1.5-fold of each other in IC50: 7.9 µM for the first, 7.6 µM for the second.

`NCC(O)c1ccsc1` (stereo unspecified) and `COc1cccc(C(O)CN)c1` (stereo unspecified) are within 1.5-fold of each other in IC50: 8900 µM for the first, 6100 µM for the second.

`N#Cc1ccc(S(=O)(=O)NCC(O)/C=C/c2ccccc2)cc1` (stereo unspecified) and `O=S(=O)(NCC(O)/C=C/c1ccccc1)c1ccc(Br)cc1` (stereo unspecified) are within 1.5-fold of each other in IC50: 11.4 µM for the first, 9.4 µM for the second.

`N#Cc1ccc(CN(Cc2ccc(C#N)cc2)CC(O)/C=C/c2ccccc2)cc1` (stereo unspecified) and `Cc1ccc(CN(Cc2ccc(C)cc2)CC(O)/C=C/c2ccccc2)cc1` (stereo unspecified) are within 1.5-fold of each other in IC50: 49.8 µM for the first, 50.7 µM for the second.

`COc1cccc(S(=O)(=O)NCC(O)/C=C/c2ccccc2)c1` (stereo unspecified) and `COc1ccc(S(=O)(=O)NCC(O)/C=C/c2ccccc2)cc1` (stereo unspecified) are within 1.5-fold of each other in IC50: 7.2 µM for the first, 6.4 µM for the second.

`O=S(=O)(NCC(O)/C=C/c1ccccc1)c1ccccc1` (stereo unspecified) and `O=S(=O)(NCC(O)/C=C/c1ccccc1)c1ccc(Cl)cc1` (stereo unspecified) are within 1.5-fold of each other in IC50: 7.6 µM for the first, 9.2 µM for the second.

`O=S(=O)(NCC(O)/C=C/c1ccccc1)c1ccc(OCc2ccccc2)cc1` (stereo unspecified) and `COC(=O)c1ccc(S(=O)(=O)NCC(O)/C=C/c2ccccc2)cc1` (stereo unspecified) are within 1.5-fold of each other in IC50: 11.1 µM for the first, 13.3 µM for the second.

`OC(/C=C/c1ccccc1)CN(Cc1ccccc1)Cc1ccccc1` (stereo unspecified) and `OC(/C=C/c1ccccc1)CN(Cc1ccc(C(F)(F)F)cc1)Cc1ccc(C(F)(F)F)cc1` (stereo unspecified) are within 1.5-fold of each other in IC50: 41.5 µM for the first, 32.8 µM for the second.

First: COc1ccccc1S(=O)(=O)NCC(O)/C=C/c1ccccc1 (stereo unspecified)
Second: NCC(O)/C=C/c1ccccc1 (stereo unspecified) [listing 2 of 2 here]
The IC50 of the first is 27-fold lower: 8 µM for the first, 214 µM for the second.

Compared with `COc1ccccc1C(O)CN` (stereo unspecified), `N#Cc1ccc(C(=O)NCC(/C=C/c2ccccc2)OC(=O)c2ccc(C#N)cc2)cc1` (stereo unspecified) is 160-fold lower in IC50: 5200 µM for the first, 33 µM for the second. The second is the more potent here.
